Among the data in ChEMBL document CHEMBL1128721, “Identification, characterization and pharmacological profile of three metabolites of (R)-(+)-1,2,3,6-tetrahydro-4-phenyl-1-[(3-phenylcyclohexen-1-yl)methyl]pyridine (CI-1007), a dopamine autoreceptor agonist and potential antipsychotic agent” (J Med Chem, 1995) are ED50, Activity and Ki values, retold here.

pKi: −log10 of the molar value. Bounds are passed on as bounds.

Assay [1] relates to Monkey. The assay is described as follows: Inhibition of conditioned avoidance in squirrel monkeys was determined after peroral administration of compound. The note with it: in Saimiri, po. Type of assay: functional. The procedure, abridged:
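Squirrel monkeys dosed orally, conditioned avoidance monitored for 6 h. Inhibition taken as percent of control avoidance responding over the 4 h peak-effect period. ED50 with 95% confidence range from three doses, eight monkeys per dose.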

Assay [2] concerns Rattus norvegicus. The assay is described as follows: Effect on […] in rats after intraperitoneal administration of compound (10 mg/kg) and GBL, was determined and expressed as percent reversal of the increase in DOPA. The class given is functional.
For assay [3], the target named is T1, D(2) dopamine receptor (Homo sapiens, UniProt P14416). The assay is described as follows: Intrinsic activity relative to Quinpirole for human Dopamine receptor D2L was determined. The procedure, abridged:
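CHO-10001 cells transfected with human DA D2L receptor; activation read as stimulation of [3H]thymidine uptake (mitogenesis). Intrinsic activity = maximal response of compound relative to maximal response of full DA agonist quinpirole, ± SEM.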

Assay [4] has as its system Mus musculus. The assay is described as follows: Inhibition of locomotor activity in mice was determined after intraperitoneal administration of compound. The class given is functional. Conditions: ip. The procedure, abridged:
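Mice dosed ip, then tested immediately for 1 h in darkened cylindrical photobeam chambers. Inhibition expressed relative to vehicle-treated mice. ED50 with 95% confidence range from three to six doses, 6–18 animals per dose.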

Assay [5] concerns the target D(3) dopamine receptor (Homo sapiens, UniProt P35462). The assay is described as follows: Binding affinity towards human Dopamine receptor D3 evaluated using [3H]spiperone.
Assay [6] concerns the target T1, D(2) dopamine receptor. The assay is described as follows: Binding affinity towards human Dopamine receptor D2L evaluated using [3H]spiperone. The procedure, abridged:
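Human D2L expressed in CHO-K1 membranes. Labelled with 0.6 nM [3H]spiperone in triplicate in Tris HCl pH 7.4 buffer with 1 mM EDTA and 6 mM MgCl2, 60 min at 25 °C. 1 μM haloperidol defines specific binding. Bound ligand filtered and counted. Ki ± SEM from four to six concentrations by nonlinear regression.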

Assay [7] has as its system Rattus norvegicus. The assay is described as follows: Effect on DOPA accumulation in rat striatum after intraperitoneal administration of compound (3 mg/kg) and GBL, was determined and expressed as percent reversal of the increase in DOPA. Type of assay: functional.
Assay [8] deals with T1, D(2) dopamine receptor. The assay is described as follows: Binding affinity towards human Dopamine receptor D2L evaluated using [3H]N-0437. The procedure, abridged: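 CHO-K1 membranes expressing human D2L incubated in triplicate with 1 nM [3H]N-0437 in 25 mM Tris HCl pH 7.4 with 1 mM EDTA and 6 mM MgCl2, 25 °C for 60 min. Nonspecific binding set with 1 μM haloperidol. Filtration, scintillation counting. Ki by nonlinear regression from four to six concentrations, ± SEM.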

In assay [9] the target is T2, D(4) dopamine receptor (Homo sapiens, UniProt P21917).
T2 sequence (P21917 whole entry): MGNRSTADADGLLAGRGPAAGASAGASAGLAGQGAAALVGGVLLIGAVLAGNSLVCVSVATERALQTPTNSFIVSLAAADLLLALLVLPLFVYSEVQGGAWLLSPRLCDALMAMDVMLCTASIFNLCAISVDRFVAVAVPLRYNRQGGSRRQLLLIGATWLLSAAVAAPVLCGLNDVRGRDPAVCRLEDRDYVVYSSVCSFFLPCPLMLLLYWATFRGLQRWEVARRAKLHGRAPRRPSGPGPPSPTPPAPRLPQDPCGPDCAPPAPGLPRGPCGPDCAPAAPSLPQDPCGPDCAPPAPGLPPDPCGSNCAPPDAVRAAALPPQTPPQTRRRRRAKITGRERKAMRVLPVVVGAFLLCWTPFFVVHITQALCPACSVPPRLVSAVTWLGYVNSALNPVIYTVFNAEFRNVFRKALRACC
The assay is described as follows: Binding affinity towards human Dopamine receptor D4.2 evaluated using [3H]spiperone. An outline of the steps: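 CHO-K1 membranes bearing human D4.2 run in triplicate with 0.2 nM [3H]spiperone in Tris HCl pH 7.4 buffer with 1.5 mM CaCl2 and 5 mM KCl, 25 °C, 60 min. Specific binding is the fraction blocked by 1 μM haloperidol. Filtration, then scintillation counting. Ki ± SEM by nonlinear regression over four to six concentrations; IC50 given where inhibition at 10 μM is below 50%.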

The subject of assay [10] is Rattus norvegicus. The assay is described as follows: Effect on DOPA accumulation in rat striatum after intraperitoneal administration of compound (10 mg/kg) and GBL, was determined and expressed as percent reversal of the increase in DOPA. Type of assay: functional. The procedure, abridged: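 Male Long-Evans rats given compound 10 mg/kg ip 60 min before sacrifice. GBL 750 mg/kg ip (omitted in controls) and NSD 1015 100 mg/kg ip given 30 min before sacrifice. Striatal DOPA measured by HPLC with electrochemical detection. Result is percent reversal of the GBL-induced DOPA rise, ± SEM.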

T1 sequence (P14416 whole entry): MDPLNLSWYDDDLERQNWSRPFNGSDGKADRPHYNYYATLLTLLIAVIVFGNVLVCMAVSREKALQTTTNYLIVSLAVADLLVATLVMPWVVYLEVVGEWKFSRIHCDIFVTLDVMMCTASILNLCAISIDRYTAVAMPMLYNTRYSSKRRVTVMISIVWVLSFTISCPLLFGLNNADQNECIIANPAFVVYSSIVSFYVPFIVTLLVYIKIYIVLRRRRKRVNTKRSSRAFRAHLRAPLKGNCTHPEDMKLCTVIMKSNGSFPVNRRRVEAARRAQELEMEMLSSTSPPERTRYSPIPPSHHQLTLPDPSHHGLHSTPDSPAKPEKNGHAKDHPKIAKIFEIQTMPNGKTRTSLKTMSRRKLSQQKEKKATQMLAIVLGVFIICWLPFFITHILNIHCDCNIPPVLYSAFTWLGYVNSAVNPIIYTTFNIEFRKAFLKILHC
D(3) dopamine receptor, sequence (P35462 whole entry): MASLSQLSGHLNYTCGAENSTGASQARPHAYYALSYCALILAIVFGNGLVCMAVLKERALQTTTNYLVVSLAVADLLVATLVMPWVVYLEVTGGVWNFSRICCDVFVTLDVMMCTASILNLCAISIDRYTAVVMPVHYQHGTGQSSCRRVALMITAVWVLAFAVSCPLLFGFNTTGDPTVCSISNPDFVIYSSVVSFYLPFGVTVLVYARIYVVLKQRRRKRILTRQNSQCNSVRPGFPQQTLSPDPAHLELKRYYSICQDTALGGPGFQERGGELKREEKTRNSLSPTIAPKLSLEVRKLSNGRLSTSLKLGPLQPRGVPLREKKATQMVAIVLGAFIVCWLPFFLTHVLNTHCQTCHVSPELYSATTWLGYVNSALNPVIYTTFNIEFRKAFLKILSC

For the compound `Oc1ccc(C2=CCC[C@@H](CN3CC=C(c4ccccc4)CC3)C2)cc1`, the values for the ED50 in assay [1] and in [4] were 1.34 mg/kg and 0.3 mg/kg, respectively. Moreover, the Activity in [2] was -100; in [3] it was 0.62; in assay [7], -44; in assay [10] it was -27. In addition, the pKi – broadly, the negative decadic logarithm of the Ki, by convention in mol/L – in [5] is 9.28; in assay [6], 8.46; in assay [8], 9.70; in assay [9], 7.21.
`Oc1ccc(C2=CCN(C[C@@H]3CCC=C(c4ccccc4)C3)CC2)cc1`: the ED50 (usually the midpoint of the dose-response relation) is > 2.5 mg/kg in [1] and > 30 mg/kg in assay [4]. In addition, the Activity in assay [2] stood at 33; in assay [3], 0.37; in [10], 0. Besides, the pKi in assay [5] was 7.25; in assay [6], 7.03; in [8], 8.24; in assay [9], < 5.00.
As to `C1=C(c2ccccc2)CCN(C[C@@H]2CCC=C(c3ccccc3)C2)C1` [CI-1007], the values for the ED50 in assay [1] and in assay [4] were 0.63 mg/kg and 0.7 mg/kg, respectively. Also, the results for the Activity in assay [2], in assay [3] and in assay [10] were -99, 0.66 and -66, respectively. For the same compound, in assay [8], the pKi is 8.08.
Take `Oc1ccc(C2=CCN(C[C@@H]3CCC=C(c4ccc(O)cc4)C3)CC2)cc1`: the results for the ED50 in assay [1] and in [4] were > 2.5 mg/kg and 6.1 mg/kg, respectively. Besides, the Activity in [2] was -10; in assay [3] it was 0.29; in assay [10], -8. Besides, the pKi in assay [5] was 8.47; in assay [6], 7.99; in [8], 8.66; in assay [9] it was 7.17.
